# Laboratory results: ChEMBL document CHEMBL4033782, “Structural Modification of Natural Product Tanshinone I Leading to Discovery of Novel Nitrogen-Enriched Derivatives with Enhanced Anticancer Profile and Improved Drug-like Properties” (J Med Chem, 2018)
# The source made the active and inactive calls. No cut-off for these calls is given here.
# Columns and labels:
# KB = assay: Antiproliferative activity against human KB cells after 72 hrs by sulforhodamine B assay; type: functional, cell-based
# Method in brief: (§1)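 Cells grown in ATCC-specified medium with 10% heat-inactivated FBS, penicillin/streptomycin and 10 mM Hepes, at 37 °C under 5% CO2. Seeded, cultured overnight, then exposed to gradient concentrations for 72 h. Growth read by SRB staining; inhibition % = [1−(A450 treated/A450 control)]×100. IC50 obtained by the Logit method from independent experiments.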
# [1] = Antiproliferative activity against human KB/VCR cells after 72 hrs by sulforhodamine B assay; type: functional, cell-based; method in brief: as §1
# [2] = Aqueous solubility of the compound in pH 7.5 Tris buffer after 24 hrs by HPLC method; type: physicochemical
# Liver [3] = assay: Intrinsic clearance in human liver microsomes assessed as per mg protein up to 60 mins by LC-MS/MS analysis; type: ADME, microsome; conditions: 1 h
# Method in brief: (§2)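 Compound at 0.1 μM final (0.01% DMSO, 0.005% BSA) incubated at 37 °C with human, rat or mouse liver microsomes (0.33 mg/mL protein) in 0.1 M Tris/HCl pH 7.4, with 5 mM MgCl2 and 1 mM NADPH. Samples taken at 0, 7, 17, 30 and 60 min, quenched by methanol precipitation, centrifuged, and parent measured by LC-MS/MS. T1/2 and Clint derived.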
# [4] = Half life in mouse liver microsomes at 0.1 uM up to 60 mins by LC-MS/MS analysis; type: ADME, microsome; conditions: liver microsomes; method in brief: as §2
# [5] = Half life in human liver microsomes at 0.1 uM up to 60 mins by LC-MS/MS analysis; type: ADME, microsome; method in brief: as §2
# [6] = Half life in rat liver microsomes at 0.1 uM up to 60 mins by LC-MS/MS analysis; type: ADME, microsome; method in brief: as §2
# Liver [7] = assay: Intrinsic clearance in rat liver microsomes assessed per mg protein up to 60 mins by LC-MS/MS analysis; type: ADME, microsome; conditions: 1 h
# Method in brief: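 Liver microsomes (0.33 mg/mL protein) in 0.1 M Tris/HCl pH 7.4 with 5 mM MgCl2, 1 mM NADPH, compound at 0.1 μM final (0.01% DMSO, 0.005% BSA), 37 °C; samples at 0, 7, 17, 30, 60 min quenched in methanol, centrifuged, LC-MS/MS; T1/2 and Clint per g protein derived.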
# Liver [8] = assay: Intrinsic clearance in mouse liver microsomes assessed per mg protein up to 60 mins by LC-MS/MS analysis; type: ADME, microsome; conditions: 1 h; method in brief: as §2
# HCT-116 [9] = assay: Induction of apoptosis in human HCT116 cells assessed as activation of caspase 3/7 at 1.0 to 4.0 uM after 24 hrs by Caspase-Glo 3/7 assay
# HCT-116 [10] = assay: Induction of apoptosis in human HCT116 cells pretreated with Z-VAD-FMK pan-caspase inhibitor for 1 hr assessed as activation of caspase 3/7 at 1.0 to 4.0 uM after 24 hrs by Caspase-Glo 3/7 assay
# HCT-116 [11] = assay: Induction of apoptosis in human HCT116 cells assessed as activation of caspase 3/7 after 48 hrs by Western blot analysis; type: functional, cell-based
# Method in brief: (§3)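 HCT116 cells, with or without a 1 h pretreatment with 20 μM Z-VAD-FMK, exposed for 48 h. Lysed on ice in Hepes/NaCl/Triton X-100 buffer with protease/phosphatase inhibitors and clarified at 12,000×g. Equal protein run by SDS-PAGE, blotted to nitrocellulose, probed overnight at 4 °C for PARP, caspase 3, caspase 7 and β-actin. HRP secondaries, ECL detection.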
# HCT-116 [12] = assay: Induction of apoptosis in human HCT116 cells after 48 hrs by Annexin V-FITC/propidium iodide staining-based FACS analysis; type: functional, cell-based
# HCT-116 [13] = assay: Induction of apoptosis in human HCT116 cells assessed as cleavage of PARP after 48 hrs by Western blot analysis; type: functional, cell-based; method in brief: as §3
# HCT-116 [14] = assay: Antitumor activity against human HCT116 cells xenografted in BALB/C nude mouse assessed as tumor growth inhibition at 10 mg/kg, iv once daily for 14 days starting on day 14 post tumor implantation measured on day 32; type: functional, organism-based
# Method in brief: (§4)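 BALB/c nude male mice (18–20 g) implanted subcutaneously in the right axilla with HCT116 cells. Dosing began once tumors exceeded 100 mm³ (day 14). Test agent given 10 mg/kg i.v. or 30 mg/kg i.p. daily for 14 days; 5-FU 15 mg/kg as reference. Vehicle 1% DMSO in sterile saline; 6 mice per treated group, 10 per control. Relative tumor volume and body weight tracked.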
# HCT-116 [15] = assay: Antitumor activity against human HCT116 cells xenografted in BALB/C nude mouse assessed as tumor growth inhibition at 30 mg/kg, ip once daily for 14 days starting on day 14 post tumor implantation measured on day 32; type: functional, organism-based; method in brief: as §4
# HCT-116 [16] = assay: Induction of apoptosis in human HCT116 cells pretreated with Z-VAD-FMK pan-caspase inhibitor for 1 hr assessed as cleavage of PARP at 0.5 to 2 uM after 48 hrs by Western blot analysis; type: functional, cell-based; method in brief: as §3
# HCT-116 [17] = assay: Induction of apoptosis in human HCT116 cells pretreated with Z-VAD-FMK pan-caspase inhibitor for 1 hr assessed as activation of caspase 3/7 at 0.5 to 2 uM after 48 hrs by Western blot analysis; type: functional, cell-based; method in brief: as §3
SMILES,IC50 (KB) [nM],IC50 [1] [nM],other results
Cc1cc2c(o1)-c1c(c3ccccc3c(=O)n1CCCN1CCN(C)CC1)C(=O)C2=O,10400,3520,–
Cc1cc2c(o1)-c1c(c3ccccc3c(=O)n1CCCCCN(C)C)C(=O)C2=O,13800,5170,–
Cc1cc2c(o1)-c1c(c3ccccc3c(=O)n1CCCn1ccnc1)C(=O)C2=O,17200,10100,–
Cc1cc2c(o1)-c1c(c3ccccc3c(=O)n1CCO)C(=O)C2=O,> 20000,> 20000,–
Cc1cccc2c3c(ccc12)-c1occ(CN2CCOCC2)c1C(=O)C3=O,> 20000,> 20000,–
Cc1cccc2c3c(ccc12)-c1occ(CN(C)C)c1C(=O)C3=O.Cl,–,–,solubility at 24 h [2]: 8030 µg/mL
Cc1cccc2c3c(ccc12)-c1occ(CN(CCCl)CCCl)c1C(=O)C3=O,9430,10900,–
CON(C)Cc1coc2c1C(=O)C(=O)c1c-2ccc2c(C)cccc12,8120,5710,–
Cc1cccc2c3c(ccc12)-c1occ(CN2CCN(C)CC2)c1C(=O)C3=O,5220,13100,–
Cc1cc2c(o1)-c1nc(OCCO)c3ccccc3c1C(=O)C2=O,> 20000,> 20000,–
Cc1cc2c(o1)-c1nc(OCCCCCN(C)C)c3ccccc3c1C(=O)C2=O,15300,1990,–
CCN(CC)CCCn1c2c(c3ccccc3c1=O)C(=O)C(=O)c1cc(C)oc1-2.Cl,–,–,solubility at 24 h [2]: > 80000 µg/mL
CCN(CC)CCCn1c2c(c3ccccc3c1=O)C(=O)C(=O)c1cc(C)oc1-2,–,–,Activity (HCT-116 [9]): Active; Activity (HCT-116 [10]): inactive; Activity (HCT-116 [11]): Dose-dependent effect; Activity (HCT-116 [12]): Dose-dependent effect; Activity (HCT-116 [13]): Dose-dependent effect; TGI (HCT-116 [14]): Active; TGI (HCT-116 [15]): Active; Activity (HCT-116 [16]): inactive; Activity (HCT-116 [17]): inactive
Cc1cccc2c3c(ccc12)-c1occ(CN2CCC(=O)CC2)c1C(=O)C3=O,9710,4740,–
COc1ccc(OC)c(NC2C3=C(OC2(C)C)c2ccc4c(C)cccc4c2C(=O)C3=O)c1 (stereo not drawn),> 20000,> 20000,–
Cc1cc2c(o1)-c1nc(OCCCCN(C)C)c3ccccc3c1C(=O)C2=O,> 20000,> 20000,–
Cc1cccc2c3c(ccc12)C1=C(C(=O)C3=O)C(Nc2ccc(F)c([N+](=O)[O-])c2)C(C)(C)O1 (stereo not drawn),> 20000,> 20000,–
Cc1cccc2c3c(ccc12)-c1occ(CN2CCO[C@H](CO)C2)c1C(=O)C3=O,4970,2410,–

# More lines, main results first:
IC50 (KB) [nM],SMILES,IC50 [1] [nM],other results
2620,Cc1cccc2c3c(ccc12)C1=C(CC(C)(C)O1)C(=O)C3=O,2370,–
3220,Cc1cccc2c3c(ccc12)-c1occ(CO)c1C(=O)C3=O,2950,–
0.72,CC[C@]1(O)C[C@H]2CN(CCc3c([nH]c4ccccc34)[C@@](C(=O)OC)(c3cc4c(cc3OC)N(C=O)[C@H]3[C@@](O)(C(=O)OC)[C@H](OC(C)=O)[C@]5(CC)C=CCN6CC[C@]43[C@@H]65)C2)C1 [VINCRISTINE],358,–
340,Cc1cc2c(o1)-c1c(c3ccccc3c(=O)n1CCCN1CCC(N3CCOCC3)CC1)C(=O)C2=O,1720,–
710,Cc1cc2c(o1)-c1c(c3ccccc3c(=O)n1CCCN(C)C)C(=O)C2=O,920,–
870,Cc1cc2c(o1)-c1c(c3ccccc3c(=O)n1CCCN1CCC(CCO)CC1)C(=O)C2=O,1490,–
1540,Cc1cccc2c3c(ccc12)-c1occ(CN2CCC(O)CC2)c1C(=O)C3=O,1110,–
3400,Cc1cc2c(o1)-c1c(c3ccccc3c(=O)n1CCCN1CCCC1)C(=O)C2=O,2640,–
3800,Cc1cccc2c3c(ccc12)-c1occ(CN2CCC(N(C)C)CC2)c1C(=O)C3=O,3820,–
1640,Cc1cccc2c3c(ccc12)-c1occ(CN(CCO)CCO)c1C(=O)C3=O,1430,–
3780,Cc1cc2c(o1)-c1nc(OCCOCCN(C)C)c3ccccc3c1C(=O)C2=O,1650,–
2610,Cc1cccc2c3c(ccc12)-c1occ(CN2CC[C@H](N(C)C)C2)c1C(=O)C3=O,1700,–
1500,Cc1cccc2c3c(ccc12)-c1occ(CN(C)CCO)c1C(=O)C3=O,1020,–
1110,Cc1cccc2c3c(ccc12)-c1occ(CN(C)C)c1C(=O)C3=O,510,intrinsic clearance (Liver [3]): 4.19 mL/min/g; half-life at 0.1 µM [4]: 40.7 min; half-life at 0.1 µM [5]: 501 min; half-life at 0.1 µM [6]: 22.7 min; intrinsic clearance (Liver [7]): 92.7 mL/min/g; intrinsic clearance (Liver [8]): 51.6 mL/min/g
1630,Cc1cccc2c3c(ccc12)C1=C(C(=O)C3=O)C(O)C(C)(C)O1 (stereo not drawn),1240,intrinsic clearance (Liver [3]): 36.8 mL/min/g; half-life at 0.1 µM [4]: 25.3 min; half-life at 0.1 µM [5]: 57.1 min; half-life at 0.1 µM [6]: 20.2 min; solubility at 24 h [2]: 90 µg/mL; intrinsic clearance (Liver [7]): 104 mL/min/g; intrinsic clearance (Liver [8]): 83.1 mL/min/g
2680,Cc1cccc2c3c(ccc12)-c1occ(CN2CCN(CCO)CC2)c1C(=O)C3=O,4410,–
4050,Cc1cc2c(o1)-c1c(c3ccccc3c(=O)n1CCCCN(C)C)C(=O)C2=O,2470,–
1270,Cc1cccc2c3c(ccc12)-c1occ(CN2CCC(CO)C2)c1C(=O)C3=O (stereo not drawn),910,–
1590,Cc1cccc2c3c(ccc12)-c1occ(CN2CCCC2)c1C(=O)C3=O,1790,–
1120,Cc1cc2c(o1)-c1c(c3ccccc3c(=O)n1CCCN1CCCCC1)C(=O)C2=O,1530,–
2300,Cc1cc2c(o1)-c1c(c3ccccc3c(=O)n1CCCN1CCOCC1)C(=O)C2=O,1560,–
2190,COC1C2=C(OC1(C)C)c1ccc3c(C)cccc3c1C(=O)C2=O (stereo not drawn),2020,–
